Measured values published in ChEMBL document CHEMBL1759935, “Pharmacokinetic optimisation of novel indole-2-carboxamide cannabinoid CB1 antagonists” (Bioorg Med Chem Lett, 2011).

Tests used:
[1] = Intrinsic clearance in human liver microsomes in presence of UGT; assay type: ADME, Microsome
How it was run: (§1)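 UGT pathway: human gut or liver microsomes at 0.5 mg protein/mL with 2 mM UDPGA, alamethicin and 1 mM MgCl2, pH 7.1. Compound depletion measured by LC–MS/MS in duplicate time-course incubations; intrinsic clearance expressed per mg protein.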

[2] = Intrinsic clearance in human gut microsomes in presence of NADPH; assay type: ADME, Microsome
How it was run: (§2)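 Pooled human microsomes (gut or liver) at 0.5 mg protein/mL with 1 mM NADPH, pH 7.4 (P450 pathway). Compound loss followed by LC–MS/MS in duplicate time-course incubations; intrinsic clearance given per mg protein.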

[3] = Intrinsic clearance in human gut microsomes in presence of UGT; assay type: ADME, Microsome; how it was run: as §1
[4] = Intrinsic clearance in human liver microsomes in presence of NADPH; assay type: ADME, Microsome; how it was run: as §2
Cannabinoid receptor 1 [5] = biological target: T1, Cannabinoid receptor 1 (Homo sapiens, UniProt P21554); test: Antagonist activity against human CB1 receptor; assay type: functional
Mus musculus = test: Inhibition of WIN55212-2-induced hypothermia in po dosed mouse assessed as change in rectal temperature administered 15 mins before WIN55212-2 challenge measured after 75 mins; assay type: functional; details: read-out: ID50 (the source's name)
How it was run: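 Antagonist or vehicle (5% mulgofen in saline, 10 mL/kg) given orally 75 min before rectal temperature reading. WIN 55,212-2 mesylate (10 mL/kg) given sc 60 min before the reading, at its time of maximal hypothermia. Metal probe with vaseline inserted about 1.5 cm; highest temperature stable for 10 s recorded. ID50 reported with confidence interval.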

Cannabinoid receptor 1 [6] = biological target: T1, Cannabinoid receptor 1; test: biochemical; assay type: cell-based, CHO
Cannabinoid receptor 2 = Cannabinoid receptor 2 (Homo sapiens, UniProt P34972); test: Displacement of [3H]CP55940 from human recombinant CB2 receptor expressed in Sf9 cells
How it was run: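 Competition binding against [3H]CP55,940 on membranes from Sf9 cells expressing recombinant human CB2 receptor; run at least in duplicate.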

T1 sequence (P21554 whole entry): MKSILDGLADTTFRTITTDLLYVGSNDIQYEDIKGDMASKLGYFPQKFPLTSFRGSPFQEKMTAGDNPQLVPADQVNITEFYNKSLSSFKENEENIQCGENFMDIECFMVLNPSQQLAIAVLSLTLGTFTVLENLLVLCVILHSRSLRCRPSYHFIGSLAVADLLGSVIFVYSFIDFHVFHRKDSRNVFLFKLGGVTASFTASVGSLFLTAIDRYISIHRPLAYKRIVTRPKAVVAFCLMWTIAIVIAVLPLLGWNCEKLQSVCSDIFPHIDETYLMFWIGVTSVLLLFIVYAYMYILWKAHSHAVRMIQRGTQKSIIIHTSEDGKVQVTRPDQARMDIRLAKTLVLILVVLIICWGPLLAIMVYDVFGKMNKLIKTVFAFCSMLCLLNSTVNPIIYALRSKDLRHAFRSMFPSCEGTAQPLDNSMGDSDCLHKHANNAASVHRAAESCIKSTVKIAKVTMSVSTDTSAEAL
Sequence of Cannabinoid receptor 2 (P34972 whole entry): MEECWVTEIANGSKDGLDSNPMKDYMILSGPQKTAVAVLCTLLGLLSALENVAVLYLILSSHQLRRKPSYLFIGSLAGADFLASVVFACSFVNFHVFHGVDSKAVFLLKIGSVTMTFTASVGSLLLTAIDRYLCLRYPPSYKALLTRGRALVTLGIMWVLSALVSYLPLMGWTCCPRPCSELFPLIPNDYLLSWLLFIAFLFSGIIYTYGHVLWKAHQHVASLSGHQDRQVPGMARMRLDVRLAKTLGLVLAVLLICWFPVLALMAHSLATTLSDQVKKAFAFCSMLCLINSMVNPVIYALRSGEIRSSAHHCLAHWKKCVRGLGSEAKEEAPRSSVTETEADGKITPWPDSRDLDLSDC

| SMILES | microsomal CLint [1] [µL/min/mg] | microsomal CLint [2] [µL/min/mg] | microsomal CLint [3] [µL/min/mg] | microsomal CLint [4] [µL/min/mg] | IC50 (Cannabinoid receptor 1 [5]) [nM] | ED50 (Mus musculus) [µmol/kg] | Ki (Cannabinoid receptor 1 [6]) [nM] | Ki (Cannabinoid receptor 2) [nM] |
| --- | --- | --- | --- | --- | --- | --- | --- | --- |
| N#Cc1ccc2c(c1)cc(C(=O)NCCC(O)C(F)(F)F)n2Cc1cccc(OC(F)(F)F)c1 (centres undefined) | 31 | 26 | < 6 | 59 | 8.13 | – | – | – |
| COc1ccc(Cl)cc1Cn1c(C(=O)NCC(C)(C)CO)cc2cc(C#N)ccc21 | 10 | < 6 | 63 | 83 | 2 | – | – | – |
| CC(C)(O)CCNC(=O)c1cc2cc(C#N)ccc2n1Cc1cccc(OC(F)(F)F)c1 | < 6 | < 6 | 9 | 9 | 13.5 | 9.67 | 5.01 | – |
| CCCOc1cccc(Cn2c(C(=O)NCC(C)(C)CO)cc3cc(C#N)ccc32)c1 | 10 | 13 | 45 | 156 | 1.55 | – | – | – |
| COc1ccc(OC(F)(F)F)cc1Cn1c(C(=O)NCC(C)(C)O)cc2cc(C#N)ccc21 | < 6 | < 6 | 8 | < 6 | 22.4 | > 10 | 5.5 | – |
| COc1ccc(C(F)(F)F)cc1Cn1c(C(=O)NCCC2(O)CCC2)cc2cc(C#N)ccc21 | < 6 | < 6 | < 6 | 88 | 1.48 | – | – | – |
| Cc1c(C(=O)NN2CCCCC2)nn(-c2ccc(Cl)cc2Cl)c1-c1ccc(Cl)cc1 [RIMONABANT] | < 6 | < 6 | < 6 | 69 | – | 1.29 | – | – |
| Cc1ccc(C)c(Cn2c(C(=O)NCC(C)(C)CO)cc3cc(C#N)ccc32)c1 | 29 | < 6 | 124 | 257 | 0.631 | – | – | – |
| CCOc1ccc(OC(F)(F)F)cc1Cn1c(C(=O)NCC(C)(C)CO)cc2cc(C#N)ccc21 | 20 | < 6 | 103 | 103 | 8.32 | – | – | – |
| CC(C)(CO)CNC(=O)c1cc2cc(C#N)ccc2n1Cc1cc(Cl)cc(Cl)c1 | 22 | < 6 | 98 | 103 | 5.37 | – | – | – |
| CC(O)CCNC(=O)c1cc2cc(C#N)ccc2n1Cc1cccc(OC(F)(F)F)c1 (centres undefined) | < 6 | < 6 | < 6 | 113 | 8.91 | – | – | – |
| Cc1ccc(C(F)(F)F)cc1Cn1c(C(=O)NCC(C)(C)CO)cc2cc(C#N)ccc21 | 16 | < 6 | 102 | 180 | 0.513 | – | – | – |
| CC(C)(CO)CNC(=O)c1cc2cc(C#N)ccc2n1Cc1cccc(OC(F)(F)F)c1 | 20 | < 6 | 136 | 62 | 1.82 | 3.42 | 0.794 | > 10000 |
| COc1ccc(C(C)(C)C)cc1Cn1c(C(=O)NCC2(CO)CC2)cc2cc(C#N)ccc21 | < 6 | < 6 | 26 | 188 | 1.48 | – | – | – |
| COc1ccc(Br)cc1Cn1c(C(=O)NCCCO)cc2cc(C#N)ccc21 | < 6 | < 6 | < 6 | 41 | 9.33 | – | – | – |
| Cc1ccc(F)cc1Cn1c(C(=O)NCC2(CO)CCC2)cc2cc(C#N)ccc21 | 49 | < 6 | 175 | 190 | 4.9 | – | – | – |
| COc1ccc(C)cc1Cn1c(C(=O)NCC(C)(C)CO)cc2cc(C#N)ccc21 | 23 | < 6 | 64 | 191 | 0.759 | – | – | – |
| COc1ccc(Br)cc1Cn1c(C(=O)NCC(C)(C)CO)cc2cc(C#N)ccc21 | 23 | < 6 | 94 | 104 | 0.776 | – | – | – |
| COc1ccc(Cl)cc1Cn1c(C(=O)NCC2(CO)CCC2)cc2cc(C#N)ccc21 | 34 | < 6 | 179 | 196 | 2.57 | – | – | – |
| COc1ccc(OC(F)(F)F)cc1Cn1c(C(=O)NCC2(CO)CC2)cc2cc(C#N)ccc21 | 18 | < 6 | 51 | 139 | 5.13 | – | – | – |
| N#Cc1ccc2c(c1)cc(C(=O)NCCC(O)(C(F)(F)F)C(F)(F)F)n2Cc1cccc(OC(F)(F)F)c1 | 24 | < 6 | < 6 | 20 | 6.03 | – | – | – |
| CC(O)C1(CNC(=O)c2cc3cc(C#N)ccc3n2Cc2cccc(OC(F)(F)F)c2)CCCC1 (centres undefined) | 9 | 99 | < 6 | 505 | 5.13 | – | – | – |
| COc1ccc(C(F)(F)F)cc1Cn1c(C(=O)NCC(C)(C)O)cc2cc(C#N)ccc21 | < 6 | < 6 | < 6 | 7 | 11.5 | > 10 | 7.59 | – |
| Cc1ccc(Cl)cc1Cn1c(C(=O)NCC(C)(C)CO)cc2cc(C#N)ccc21 | 23 | < 6 | 124 | 119 | 0.575 | – | – | – |
| N#Cc1ccc2c(c1)cc(C(=O)NCCC1(O)CCC1)n2Cc1cccc(OC(F)(F)F)c1 | < 6 | < 6 | < 6 | 78 | 2.63 | – | – | – |
| COc1ccc(C(F)(F)F)cc1Cn1c(C(=O)NCC2(CO)CC2)cc2cc(C#N)ccc21 | 7 | < 6 | 49 | 155 | 1.32 | – | – | – |
